Data as given in ChEMBL document CHEMBL1123394, “Systematic synthesis and biological evaluation of alpha- and beta-D-xylofuranosyl nucleosides of the five naturally occurring bases in nucleic acids and related analogues” (J Med Chem, 1986).
In brackets after ≈: the same amount, converted by molar mass.

How the values were obtained:
[1] = Concentration required to reduce protein synthesis in primary rabbit kidney cells usingi [3H2-4,5]leucine incorporation; type: functional; conditions: Oryctolagus cuniculus, read-out: ID50 (the source's name)
Procedure, shortened: (§1)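 Primary rabbit kidney cells with compounds in growth medium at 100, 10, or 1 μg/mL or less. Cell number and incorporation of [3H-methyl]dThd (DNA), [3H-5]Urd (RNA) or [3H2-4,5]leucine (protein) measured. ID50 taken as the dose giving 50% reduction in cell number or in DNA, RNA or protein synthesis.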

[2] = Dose required to reduce primary rabbit kidney cell growth; type: functional; conditions: Oryctolagus cuniculus, read-out: ID50 (the source's name); procedure, shortened: as §1
[3] = Concentration required to reduce DNA synthesis in primary rabbit kidney cells using [3H-Methyl]-dThd incorporation; type: functional; conditions: Oryctolagus cuniculus, read-out: ID50 (the source's name); procedure, shortened: as §1
[4] = Concentration required to reduce RNA synthesis in primary rabbit kidney cells using [3H-5]-Urd incorporation; type: functional; conditions: Oryctolagus cuniculus, read-out: ID50 (the source's name); procedure, shortened: as §1
[5] = tested on: Mus musculus; test: Toxicity of compound against mice was determined at a concentration of 750 mg/kg; type: organism-based; set-up: dose 750 mg/kg; conditions: in vivo
Procedure, shortened: (§2)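 Swiss mice (20-24 g) received a single intraperitoneal dose of 100-2,000 mg/kg. Compound was suspended in distilled water containing 0.2 g Tween 80 and 0.2 g (carboxymethyl)cellulose per 100 mL. Mice were followed for 14 days for acute toxicity.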

[6] = tested on: Mus musculus; test: Toxicity of compound against mice was determined at a concentration of 250 mg/kg; type: organism-based; set-up: dose 250 mg/kg; conditions: in vivo; procedure, shortened: as §2
[7] = tested on: Mus musculus; test: Toxicity of compound against mice was determined at a concentration of 100 mg/kg; type: organism-based; set-up: dose 100 mg/kg; conditions: in vivo; procedure, shortened: as §2
[8] = Number of living cells on the proliferation of mouse myeloma cells SP2 was measured at concentration 100 ug/mL at 0h.; type: functional
Procedure, shortened: (§3)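 Mouse myeloma SP2 cells seeded at 123 × 10^3 cells and exposed to compound at 1, 10 or 100 μg/mL in growth medium. Living cells counted at 0, 48 and 96 h alongside untreated controls.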

[9] = tested on: Vero; test: Concentration required for microscopically detectable alteration of the normal cell morphology in Vero B cells.; type: functional; conditions: Chlorocebus sabaeus
Procedure, shortened: (§4)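 Host-cell morphology inspected microscopically for detectable alteration, with compounds in growth medium at up to 200 or 400 μg/mL.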

[10] = Antiviral activity was measured against Vaccinia virus in rabbit kidney cells.; type: functional; conditions: Oryctolagus cuniculus
Procedure, shortened: (§5)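 Inhibition of virus-induced cytopathogenicity in cell culture. Compounds were dissolved in growth medium at 100, 10 or 1 μg/mL or less.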

[11] = tested on: WI-38; test: Antiviral activity was measured against Rhino virus-9 in human diploid (WI-38) cells.; type: functional
Procedure, shortened: (§6)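 Inhibition of virus-induced cytopathogenicity scored in cell culture monolayers. Test compounds dissolved in growth medium at 100, 10, or 1 μg/mL or less.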

[12] = tested on: Vero; test: Antiviral activity was measured against Parainfluenza virus-3 in african green monkey kidney (Vero B) cells.; type: functional; conditions: Chlorocebus sabaeus; procedure, shortened: as §6
[13] = organism: Mus musculus; test: Efficacy expressed as number of surviving mice infected with herpetic encephalitis at dose of 75 mg.kg; type: functional
Procedure, shortened: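 Young mice (10 g) were inoculated intracerebrally with 0.03 mL of herpes simplex virus suspension containing ca. 4 CCID50. Compound was given at 75 or 150 mg/kg per day as two daily intraperitoneal injections for 4 days. Read-out was the number of surviving mice.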

[14] = tested on: HeLa; test: Antiviral activity was measured against Coxsackie virus B4 in HeLa cells.; type: functional; conditions: Homo sapiens; procedure, shortened: as §5
[15] = tested on: WI-38; test: Antiviral activity was measured against Rhino virus-1A in human diploid (WI-38) cells.; type: functional; procedure, shortened: as §6
[16] = tested on: Vero; test: Antiviral activity was measured against Coxsackie virus B4 in african green monkey kidney (Vero B) cells.; type: functional; conditions: Chlorocebus sabaeus; procedure, shortened: as §6
[17] = Number of living cells on the proliferation of mouse myeloma cells SP2 was measured at concentration 100 ug/mL at 48 hr.; type: functional; procedure, shortened: as §3
[18] = tested on: Vero; test: Antiviral activity was measured against Sindbis virus in african green monkey kidney (Vero B) cells.; type: functional; conditions: Chlorocebus sabaeus; procedure, shortened: as §6
[19] = Antiviral activity was measured against Vesicular stomatitis virus in rabbit kidney cells.; type: functional; conditions: Oryctolagus cuniculus; procedure, shortened: as §5
[20] = tested on: Mus musculus; test: Efficacy expressed as number of surviving mice infected with herpetic encephalitis at dose of 150 mg/kg; T is Toxic; type: functional, organism-based; set-up: dose 150 mg/kg
[21] = tested on: Vero; test: Antiviral activity was measured against forest virus in african green monkey kidney (Vero B) cells.; type: functional; conditions: Chlorocebus sabaeus; procedure, shortened: as §6
[22] = tested on: Mus musculus; test: Efficacy expressed as number of surviving mice infected with herpetic encephalitis at dose of 0 mg/kg; type: functional
[23] = Concentration required for microscopically detectable alteration of the normal cell morphology in PRK cells.; type: functional; conditions: Oryctolagus cuniculus; procedure, shortened: as §4
[24] = tested on: HeLa; test: Concentration required for microscopically detectable alteration of the normal cell morphology in HeLa cells.; type: functional; conditions: Homo sapiens; procedure, shortened: as §4
[25] = Antiviral activity was measured against Herpes simplex virus (HSV-2 G) in rabbit kidney cells.; type: functional; conditions: Oryctolagus cuniculus; procedure, shortened: as §6
[26] = tested on: Vero; test: Antiviral activity was measured against Reo virus-1 in african green monkey kidney (Vero B) cells.; type: functional; conditions: Chlorocebus sabaeus; procedure, shortened: as §6
[27] = Antiviral activity was measured against Herpes simplex virus (HSV-1 KOS) in rabbit kidney cells.; type: functional; conditions: Oryctolagus cuniculus; procedure, shortened: as §5
[28] = Number of living cells on the proliferation of mouse myeloma cells SP2 was measured at concentration 100 ug/mL at 96 h.; type: functional; procedure, shortened: as §3
[29] = tested on: WI-38; test: Concentration required for microscopically detectable alteration of the normal cell morphology in Wi-38 cells.; type: functional; conditions: Homo sapiens; procedure, shortened: as §4
[30] = dose required to reduce primary rabbit kidney cell growth; type: functional; conditions: Oryctolagus cuniculus, read-out: ID50 (the source's name); procedure, shortened: as §1
[31] = Antiviral activity was measured against vesicular stomatitis virus in rabbit kidney cells.; type: functional; conditions: Oryctolagus cuniculus; procedure, shortened: as §5
[32] = Antiviral activity was measured against vaccinia virus in rabbit kidney cells.; type: functional; conditions: Oryctolagus cuniculus; procedure, shortened: as §5
[33] = tested on: HeLa; test: Antiviral activity was measured against vesicular stomatitis virus in HeLa cells.; type: functional; conditions: Homo sapiens; procedure, shortened: as §5

SMILES	MCC [9] [µg/mL]	MCC [11] [µg/mL]	MCC [12] [µg/mL]	MCC [14] [µg/mL]	MCC [15] [µg/mL]	MCC [16] [µg/mL]	MCC [18] [µg/mL]	MCC [21] [µg/mL]	MCC [23] [µg/mL]	MCC [24] [µg/mL]	MCC [25] [µg/mL]	MCC [26] [µg/mL]	MCC [27] [µg/mL]	MCC [29] [µg/mL]	further results
Nc1ccn([C@@H]2O[C@H](CO)[C@@H](O)[C@@H]2O)c(=O)n1 [CYTARABINE]															IC50 [1]: > 200 µg/mL; IC50 [2]: 0.04 µg/mL (≈ 0.164 µM); IC50 [3]: 0.05 µg/mL (≈ 0.206 µM); IC50 [4]: 0.03 µg/mL (≈ 0.123 µM)
Nc1nc2c(ncn2[C@@H]2O[C@H](CO)[C@H](O)[C@H]2O)c(=O)[nH]1															No. of dead mice [5]: 8; No. of dead mice [6]: 5; No. of dead mice [7]: 2
Nc1nc(O)c2ncn([C@@H]3O[C@H](CO)[C@H](O)[C@H]3O)c2n1	> 400	> 400	> 400	> 200	> 400	> 400	> 400	> 400	> 200	400	70	> 400	70	> 400	No. of living cells [8]: 0.123; MCC [10]: 10 µg/mL; IC50 [1]: 148 µg/mL (≈ 523 µM); Efficacy [13]: 3 mg/kg; No. of living cells [17]: 0.024; MCC [19]: > 200 µg/mL; Efficacy [20]: Toxic; Efficacy [22]: 0 mg/kg; IC50 [3]: 71 µg/mL (≈ 251 µM); IC50 [4]: 61 µg/mL (≈ 215 µM); No. of living cells [28]: 0; IC50 [30]: 62 µg/mL (≈ 219 µM)
Nc1ncnc2c1ncn2C1O[C@H](CO)[C@H](O)[C@H]1O (some centres undefined)	> 400	> 40	> 400	> 400	> 400	> 400	> 400	> 400	> 400	> 400	> 400	> 400	> 400	> 400	
NC(=O)c1ncn([C@H]2O[C@H](CO)[C@H](O)[C@H]2O)c1N	> 400	> 400	> 400	> 400	> 400	> 300	> 400	> 400	> 400	> 400	> 400	> 400	> 400	> 400	
O=c1ccn(C2O[C@H](CO)[C@H](O)[C@H]2O)c(=O)[nH]1 (some centres undefined)	> 400	> 400	> 400	> 400	> 400	> 400	> 400	> 400	> 400	> 400	300	> 400	300	> 400	MCC [10]: 150 µg/mL; MCC [31]: > 200 µg/mL
Nc1nccc2c1ncn2[C@@H]1C[C@H](CO)[C@@H](O)[C@H]1O [3-DEAZAARISTEROMYCIN A]	≥ 400	> 400	0.2	> 400	> 400	0.7	> 400	> 400	> 400	≥ 400	> 400	2	> 400	> 400	MCC [32]: 2 µg/mL; MCC [31]: 0.7 µg/mL; MCC [33]: 2 µg/mL
